A selection: hits, their analogues and other compounds. The true share with any hit is near 3.5%.
MrgX1 antag = antagonists of human MrgX1 receptor, primary screen, HEK293 cells, Fluo-4 calcium flux; Mas-related G-protein coupled receptor member X1 (Homo sapiens), Q96LB2; BAM8-22 antagonism; stronger effect = lower value; B-score at 10 µM; 310,000 compounds, 1.3% hits; AID 588676, 2011;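 active means calcium-response B-score plate-corrected more than 3 library SD below zero, starting fluorescence within 5 deviations, no agonist response on first addition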;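 further: peak minus trough fluorescence over baseline after final BAM8-22 challenge near maximal dose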
Target sequence (Q96LB2 whole entry, looked up): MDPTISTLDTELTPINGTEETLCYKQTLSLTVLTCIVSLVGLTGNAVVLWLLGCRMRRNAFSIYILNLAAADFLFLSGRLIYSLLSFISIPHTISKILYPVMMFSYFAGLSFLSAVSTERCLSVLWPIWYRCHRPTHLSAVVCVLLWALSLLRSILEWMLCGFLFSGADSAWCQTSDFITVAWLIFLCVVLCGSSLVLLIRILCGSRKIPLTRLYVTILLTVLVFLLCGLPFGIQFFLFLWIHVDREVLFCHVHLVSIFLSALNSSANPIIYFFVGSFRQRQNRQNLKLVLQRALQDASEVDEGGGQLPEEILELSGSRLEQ
MrgX1 agonist = agonists of human MrgX1 receptor, primary screen, HEK293 cells, Fluo-4 calcium flux | Mas-related G-protein coupled receptor member X1 (Homo sapiens), Q96LB2 | Fluo-4 calcium fluorescence, agonist mode; stronger effect = higher value | B-score at 10 µM | 310,000 compounds, 0.44% hits | AID 588627, 2011;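 active means calcium response B-score plate-corrected fluorescence ratio at least 3 library SD, with starting fluorescence B-score inside 5 SD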
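times = overnight plating, then 30 min 37 °C plus 30 min room-temperature dye loading | assay system = stable human MrgX1 HEK293 cell line | input = fifteen thousand cells per well | signal = kinetic calcium dye fluorescence, Fluo-4 NW | dosing = compound delivered in addition one of three | read-out = B-scored fluorescence response ratio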
RGS4 block = RGS4 inhibitors, primary screen, cell-based, HEK293 M3R inducible RGS4, calcium flux. Regulator of G-protein signaling 4 (Homo sapiens), P49798. Fluo-4 calcium flux; stronger effect = higher value; triggered by carbachol at its EC20. B-score at 10 µM. AID 463165, 2010. 310,000 compounds, 0.45% hits;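 active means B-score, a plate-corrected calcium signal, over three deviations above library mean, with baseline fluorescence within five deviations of library mean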;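 further: RGS4 expression induced by doxycycline in cells with stable M3 receptor; B-score is computed from the integrated fluorescence ratio over baseline after carbachol; higher B-score means a larger calcium signal and so more RGS4 inhibition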
Target sequence (P49798 whole entry, looked up): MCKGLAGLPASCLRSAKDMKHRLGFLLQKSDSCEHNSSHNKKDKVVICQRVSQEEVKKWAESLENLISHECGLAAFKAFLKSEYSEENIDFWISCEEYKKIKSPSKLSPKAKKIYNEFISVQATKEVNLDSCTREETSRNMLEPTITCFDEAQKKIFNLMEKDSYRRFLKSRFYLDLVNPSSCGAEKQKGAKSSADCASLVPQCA
RGS4 pot = RGS4 potentiators or activators, primary screen, cell-based, HEK293 M3R inducible RGS4, calcium flux | AID 463111, 2010 | B-score at 10 µM | 310,000 compounds, 0.92% hits | carbachol calcium flux Fluo4; stronger effect = lower value;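 active means B-score of the integrated calcium signal more than 4 SD below the library mean, with starting fluorescence not abnormally high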;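 further: negative B-score means reduced calcium response which marks RGS4 activation or potentiation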
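Also added: carbachol at ECmax as muscarinic agonist stimulus; Assay system: HEK293 cells with stable M3R and inducible RGS4; Timing: overnight RGS4 induction, 30 min dye load 37 °C, 20 min compound RT; Measured by: Fluo4-AM (2 µM) calcium-flux fluorescence, kinetic read.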
MrgX1 PAM = positive allosteric modulators of MrgX1, primary screen, HEK293 cells, Fluo-4 calcium flux. 310,000 compounds, 0.63% hits. FDSS; stronger effect = higher value. B-score at 10 µM. AID 588675, 2011. Mas-related G-protein coupled receptor member X1 (Homo sapiens), Q96LB2;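 active means plate-corrected calcium response at least 3 library SD above typical, normal starting fluorescence, not activating the receptor alone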;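 further: compound read alongside a low EC10 to EC30 dose of BAM8-22 agonist; peak minus trough fluorescence over baseline measured at the second addition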
RGS4 inh valid = enhanced carbachol calcium response, M3R/RGS4 cells, RGS4 inhibitor project, cell-based, validation screen, HEK293 M3R/RGS4, calcium flux. shares compounds with RGS4 block. carbachol calcium Fluo-4 fluorescence; carbachol added at its EC20; 0 = buffer wells, 100 = carbachol control. calcium response, % at 10 µM. 1,700 compounds, 65% hits. AID 492999, 2010;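 active means duplicate-averaged calcium response above the buffer-only control mean plus 5 SD of those controls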;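 further: integrated fluorescence ratio F max minus min over baseline F0; higher response in RGS4-induced cells means RGS4 inhibition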
RGS4 uninduced = carbachol calcium response in non-induced M3R cells, confirmation, counter-screen for RGS4 inhibitor project, cell-based, HEK293 M3R | activity (percent), % at 10 µM | AID 493000, 2010 | shares compounds with RGS4 block | carbachol calcium Fluo-4; submaximal (EC20) carbachol stimulus; buffer wells 0%, carbachol control wells 100% | 1,900 compounds, 20% hits; call rule not given here;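 further: RGS4 induction absent so cells express M3R without RGS4; higher means more calcium signal and flags a non-specific hit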
M3R basal Ca ctr = second counter-screen for RGS4 inhibitors: non-induced cells without carbachol; shares compounds with RGS4 block; calcium response (agonist-mode artifact), % at 10 µM; HEK293 M3R/RGS4 non-induced, Fluo-4 calcium, no carbachol; normalised: buffer wells 0%, carbachol wells 100%; 1,900 compounds, 22% hits; AID 493001;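 active means duplicate-averaged calcium rise in uninduced cells above buffer wells' mean plus 5 SD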
Starred values were filed as active, the others as inactive; i = inactive; / = no result given.

SMILES	MrgX1 antag	MrgX1 agonist	RGS4 block	RGS4 pot	MrgX1 PAM	RGS4 inh valid	RGS4 uninduced	M3R basal Ca ctr
O=C1/C(=C\c2ccccn2)SC(=S)N1c1ccc(S(=O)(=O)Nc2nccs2)cc1	i	i	5.88*	i	i	20.5%*	i	i
COC(=O)/C=c1\sc2ncnn2c1=O	i	i	11.4*	i	i	i	i	i
COC(=O)C1=C(CS(=O)(=O)c2ccc(OC)c(OC)c2)NC(=O)NC1c1ccc(O)c(OC)c1 (configuration not stated)	i	i	19.3*	i	i	6.0%*	i	i
COc1ccc(O)c(-c2cc(-c3ccccc3[N+](=O)[O-])[nH]n2)c1	i	i	6.42*	i	i	9.5%*	i	i
Cc1c(NC(=O)c2cccnc2Cl)c(=O)n(-c2ccccc2)n1C	i	i	i	i	i	/	/	/
CCN(Cc1ccccc1)C(=O)Cn1c(=O)n(CC(=O)N2CCCCC2)c(=O)c2sccc21	i	i	i	i	i	/	43.5%*	i
O=C(NCCc1cccc(F)c1)C1CCN(S(=O)(=O)c2ccccc2)CC1	i	i	i	i	i	/	/	/
COc1ccc(C2C(C#N)=C(N)OC(C(C)(C)C)=C2C#N)cc1OC (configuration not stated)	i	i	i	i	i	/	/	/
Cc1ccc(N=Cc2ccc(O)cc2O)cc1F	i	i	10*	i	i	13.5%*	i	13.0%*
C/C(=N\NC(=O)CN1CCN(Cc2ccccc2)CC1)c1cccs1	i	i	i	i	i	/	/	/
O=c1c(O)c(-c2ccc(O)cc2)oc2cc(O)cc(O)c12	i	i	i	i	i	/	i	i
O=C(CCN1CCc2ccccc2C(c2ccccc2)C1)c1ccc2c(c1)OCCO2 (configuration not stated)	i	43*	14.8*	i	i	10.5%*	i	14.5%*
Cc1cc(NS(=O)(=O)c2ccc(Nc3nc(-c4ccc(O)cc4)cs3)cc2)no1	i	i	i	i	i	/	i	i
Cc1ccc(Nc2nc(N)c3ccccc3n2)cc1C	i	i	i	i	i	i	i	i
C/C(=N\O)C(C)(C)Nc1ccc(F)cc1	i	i	i	i	i	/	/	/
COc1cccc(OC)c1C(=O)Nc1nc(-c2ccccc2)cs1	i	i	i	i	i	i	i	i
COc1cc(NS(=O)(=O)c2ccc(Nc3nc(-c4ccccc4)cs3)cc2)nc(OC)n1	i	i	7.96*	i	i	18.5%*	i	i
Nc1ccc(CCNc2ncnc3c2ncn3[C@@H]2O[C@H](CO)[C@@H](O)[C@H]2O)cc1	i	i	i	i	i	/	i	i
COC(=O)C1CCCN1C(=O)COc1ccc(Cl)cc1Br (configuration not stated)	i	i	i	i	i	/	/	/
Cc1nc(Nc2nc3ccccc3o2)nc(C)c1C(=O)Nc1ccc(F)cc1	i	i	4.72*	i	i	7.0%*	i	i
CN(C)CCCN(C(=O)c1ccc(S(=O)(=O)N(C)C)cc1)c1nc2cc3c(cc2s1)OCO3	i	i	i	i	i	/	/	/
C[N+]1(CC(=O)OCCCc2ccccc2)CCCCC1	i	i	i	i	i	/	/	/
CCN(CC)CCC(c1ccc(N(C)C)cc1)c1c(O)cc(OC)cc1OC (configuration not stated)	i	i	i	i	i	/	/	/
COc1ccc(C[C@H]2CN3C(=NC[C@@H]3Cc3ccccc3)N2CCNC(=O)c2ccc(C)c(Br)c2)cc1	i	i	i	i	i	/	/	/
Nc1nc(Nc2ccccc2)nc2c1ncn2[C@@H]1O[C@H](CO)[C@@H](O)[C@H]1O	i	i	6.18*	i	6.45*	23.5%*	i	357.0%*
SMILES	MrgX1 antag	MrgX1 agonist	RGS4 block	RGS4 pot	MrgX1 PAM	RGS4 inh valid	RGS4 uninduced	M3R basal Ca ctr
O=C(NNC(=S)NC(=O)c1cccc([N+](=O)[O-])c1)c1ccc(O)cc1	i	i	i	i	i	/	/	/
N#C/C(=C\c1ccc(OC(F)F)cc1)C(=O)N1CCCCC1	i	i	5.85*	i	i	16.0%*	i	i
COc1ccc2c(c1)c(C(=O)CN1CCC(C(N)=O)CC1)c(C)n2C	i	i	i	i	i	i	i	i
Cc1cccc(-n2ccc(=O)c(C(=O)Nc3ccc(S(=O)(=O)Nc4onc(C)c4C)cc3)n2)c1	i	i	4.68*	i	i	7.0%*	i	i
C#CCOc1ccc(/C=C2/C(=O)NN(c3ccc(F)cc3)C2=O)cc1OC	i	i	i	i	i	/	30.0%*	i
COc1ccccc1CNC(=O)CN1CCN(c2ccc(C(C)=O)cc2)CC1	i	i	i	i	i	/	/	/
CCCCn1c(=O)[nH]c(=O)c2c1nc(Cn1ncc(Cl)c(Cl)c1=O)n2CCC	i	i	21.1*	i	i	33.5%*	56.5%*	i
CCN(CC)C1=NC=CC(c2ccccc2)=CC1C (configuration not stated)	i	i	i	i	i	/	/	/
C/C(=N\Nc1nc2ccc(Cl)cc2o1)c1ccccc1	i	i	i	i	i	/	/	/

From PubChem
